CXCR6 inh = blocks human CXCR6 beta-arrestin recruitment; O00574; CHO-K1 PathHunter CXCR6 beta-arrestin, luminescence; inhibition, % at 20 µM; 360,000 compounds, 0.36% hits; in the data active = inhibition above about 34%, passing the limit was not always enough;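 note: antagonist mode with CXCL16 agonist at 10 nM final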
EBI2 block = EBI2 (human) antagonism | P32249 | EBI2 beta-arrestin recruitment, luminescence, 7a,25-OHC stimulated | inhibition, % at 5 µM | 360,000 compounds, 0.81% hits | AID 651636; in the data active = inhibition above about 38%;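 note: enzyme fragment complementation signal reports receptor beta-arrestin coupling in cells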
CCR6 antag = blocks CCL20-driven beta-arrestin recruitment at human CCR6 | P51684 | 340,000 compounds, 0.49% hits | CHO-K1 CCR6 PathHunter beta-arrestin, luminescence, CCL20-stimulated | inhibition, % at 20 µM | AID 493098;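 active = compounds whose inhibition of the agonist-driven luminescence signal at 20 µM reaches about 50%, limit read from the data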;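 note: cells stimulated with CCL20 at 14 nM final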
APJ ag = APJ receptor agonism; P35414; CHO-K1 APJ PathHunter beta-arrestin, luminescence; 0% DMSO wells, 100% apelin; activation, % at 20 µM; 330,000 compounds, 0.11% hits;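 active = activation more than six SD over the plate average, tested at 20 µM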
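Assay system: CHO-K1 cells stably expressing ProLink-tagged human APJ and arrestin–beta-gal acceptor. Compound dosing: 20 µM single point, 1% DMSO. Times: 16-18 h seeding, 90 min dark compound exposure, 60 min detection. Detection: beta-gal luminescence. Evaluation: APJ–arrestin association signal. Controls: negative DMSO alone, positive Apelin-13 at 10 nM.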
APJ antagonist = antagonists of human APJ apelin receptor | P35414 | CHO-K1 APJ beta-arrestin complementation, luminescence | inhibition, % at 20 µM | 330,000 compounds, 0.32% hits | AID 2521;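 active = inhibition above about 40% at 20 µM, limit read from the data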;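 note: cells challenged with 10 nM apelin-13 agonist together with compound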
m5-HT2A agonist = activates the mouse 5-HT2A serotonin receptor. 360,000 compounds, 0.66% hits. CHO-K1 mHTR2A beta-arrestin complementation, luminescence; percent of 30 µM serotonin response. AID 624169. activation, % at 7.6 µM. P35363;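 active = activation above a run cutoff, the mean activation of all tested compounds plus 3 SD, cut at about 14% in these data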
Target sequence (P35363 whole entry, looked up): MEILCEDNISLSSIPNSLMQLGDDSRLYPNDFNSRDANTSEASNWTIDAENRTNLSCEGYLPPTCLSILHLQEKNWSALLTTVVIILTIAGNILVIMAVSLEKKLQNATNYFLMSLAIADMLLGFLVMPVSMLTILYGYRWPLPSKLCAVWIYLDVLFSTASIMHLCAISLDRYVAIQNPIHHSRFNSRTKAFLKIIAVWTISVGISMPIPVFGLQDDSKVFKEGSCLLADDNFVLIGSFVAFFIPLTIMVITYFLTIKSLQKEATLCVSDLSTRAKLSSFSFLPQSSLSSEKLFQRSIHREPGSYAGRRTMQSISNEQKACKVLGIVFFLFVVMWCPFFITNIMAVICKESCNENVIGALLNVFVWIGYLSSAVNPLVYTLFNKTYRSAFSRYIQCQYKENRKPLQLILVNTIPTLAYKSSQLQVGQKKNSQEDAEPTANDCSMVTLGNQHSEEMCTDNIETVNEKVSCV
EBI2 antag conf = confirmation of human EBI2 receptor antagonists. shares compounds with EBI2 block. inhibition, % at 5 µM. EBI2 beta-arrestin luminescence, 7a,25-OHC antagonism. 2,400 compounds, 29% hits;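 active = inhibition of at least 50%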
EBI2 agonist = counter-screen for EBI2 antagonists: EBI2 agonist activity; activation, % at 5 µM; AID 652000; EBI2-expressing cells, agonist mode, luminescence, 60 min; 0% vehicle, 100% 7α,25-dihydroxycholesterol control; 2,400 tested, under 10 active; shares compounds with EBI2 block;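 active = activation of at least 50%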
bGal cs = beta-galactosidase inhibition counter-screen | shares compounds with EBI2 block | purified beta-galactosidase, luminescent Galacton Star, 15 min | inhibition, % at 5 µM | 2,400 compounds, 1% hits | AID 652176;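 active = replicate-average signal at least 3 plate SD below neutral wells, shown as high inhibition, flagging enzyme-inhibiting false positives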;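 note: higher means stronger loss of beta-gal luminescence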
Each line names hits and unclear results; the compound was inactive in the other large screens (follow-up assays come after a bar, where shown). In the library only some 2.2% were active in any assay of this set; here they are far more common.

CN1C(=O)[C@@](O)(c2cn(C)c3ccccc23)c2cc(Br)ccc21	none (no result: CXCR6 inh, CCR6 antag, APJ ag, APJ antagonist)
O=C(NCc1ccccc1)c1ccc(CN2CCC(Cc3ccccc3)CC2)cc1	EBI2 block 50 | EBI2 antag conf inactive | EBI2 agonist inactive | bGal cs inactive
COC(=O)c1ccc(OCC(=O)c2ccc(O)cc2O)cc1	none
Cc1ccc(S(=O)(=O)N2CCN(C(=O)COC(=O)/C=C/c3ccc(F)cc3)CC2)c(C)c1	none
CCc1nc2ccc(C(=O)NCCOc3ccc(OC)cc3)cn2c1N(C)C(=O)COc1ccccc1	EBI2 block 53 (no result: CCR6 antag, APJ ag, APJ antagonist) | EBI2 antag conf inactive | EBI2 agonist inactive | bGal cs inactive
CCOc1ccc(S(=O)(=O)c2ccc(C)cc2)c2c1no[n+]2[O-]	none (no result: CCR6 antag, APJ ag, APJ antagonist)
O=C(/C=C/c1ccc2c(c1)OCO2)N1CCN(c2ccc(Cl)cc2)CC1	EBI2 block 47.5 | EBI2 antag conf inactive | EBI2 agonist inactive | bGal cs inactive
COc1cccc(NC(=O)Nc2ccc3nc(C)c(C)nc3c2)c1	none
Brc1ccc2nc(C3CCCCC3)c(CC3CCCCC3)n2c1	none (no result: CCR6 antag, APJ ag, APJ antagonist)
COCCNC(=O)C1(C)CCCN(CCOc2ccc(Cl)cc2)C1 (stereo not given)	none (no result: CCR6 antag, APJ ag, APJ antagonist)
O=C(CCCc1cccs1)NCCc1c[nH]c2ccccc12	EBI2 block 46 | EBI2 antag conf inactive | EBI2 agonist inactive | bGal cs inactive
O=C(Cc1ccccc1)N1CCC(c2ccccc2)C1 (stereo not given)	none
CC(C)CCNC(=O)/C=C/c1ccc(Br)cc1	EBI2 block 47.4 | EBI2 antag conf inactive | EBI2 agonist inactive | bGal cs inactive
O=C(NCc1ccccc1)c1ccccc1	none (no result: APJ ag, APJ antagonist)
COc1ccc(/C=C/C(=O)c2ccc3c4c(cccc24)CC3)cc1	EBI2 block 56 | EBI2 antag conf inactive | EBI2 agonist inactive | bGal cs inactive
CC(NC(=O)C1CCN(C(=O)Nc2ccccc2)CC1)c1ccc(Cl)cc1 (stereo not given)	EBI2 block 46 | EBI2 antag conf inactive | EBI2 agonist inactive | bGal cs inactive
O=C(/C=C/c1ccccc1)NCCSCc1ccc(Cl)cc1	EBI2 block 52 | EBI2 antag conf inactive | EBI2 agonist inactive | bGal cs inactive
COc1ccccc1Nc1ccc(C(=O)NC2CCCCC2)cn1	none
CCC(C(=O)Nc1c(C)cccc1C)n1c(-c2ccc(=O)[nH]c2)nc2ccccc21 (stereo not given)	none (no result: CXCR6 inh, CCR6 antag, APJ ag, APJ antagonist)
COc1cccc(-c2ccc(CN3C(C(C)C)C(=O)N(Cc4cn(CCC5OCCO5)nn4)CCS3(=O)=O)cc2)c1OC (stereo not given)	none (no result: CCR6 antag, APJ ag, APJ antagonist)
O=C(CN1CCN(Cc2ccccc2)CC1)N/N=C/c1ccc(Br)s1	EBI2 block 44 | EBI2 antag conf inactive | EBI2 agonist inactive | bGal cs inactive
COc1cc(/C=N/NC(=O)c2cccc(NC(=O)c3ccccc3C)c2)ccc1O	none
CCN(CC)c1ccc(/C=N/NC(=O)Nc2ccccc2)cc1	EBI2 block 40 | EBI2 antag conf 52 | EBI2 agonist inactive | bGal cs inactive
O=C(/C=C/c1ccc(Cl)c(Cl)c1)N1CCOCC1	EBI2 block 57.4 | EBI2 antag conf 55.3 | EBI2 agonist inactive | bGal cs inactive
CC(C)N(C(=O)[C@H]1CC(CC(=O)NCC23CC4CC(CC(C4)C2)C3)C(=O)N2CCc3c([nH]c4ccccc34)[C@]12C)C(C)C (stereo not given in full)	none
Cc1ccc(Nc2ccc(C(=O)NC3CCCCC3)cn2)cc1	EBI2 block 83.7 | EBI2 antag conf 57.6 | EBI2 agonist inactive | bGal cs inactive
COc1ccc(OCC(=O)N(C)CC2COc3ccccc3O2)cc1 (stereo not given)	EBI2 block 45.5 | EBI2 antag conf inactive | EBI2 agonist inactive | bGal cs inactive
N/C(Cc1ccc(Cl)cc1)=N\OC(=O)c1ccc2ccccc2c1	EBI2 block 48 | EBI2 antag conf inactive | EBI2 agonist inactive | bGal cs inactive
CCOc1ccc(CCN2C(=S)N([C@@H](Cc3ccc(O)cc3)CN3CCC[C@@H]3CN3C(=S)NC[C@@H]3CC(C)C)C[C@@H]2Cc2ccc(O)cc2)cc1	none (no result: CCR6 antag, APJ ag, APJ antagonist)
CCN(CC(=O)Nc1c(F)cccc1F)C(=O)c1cc(S(=O)(=O)N(CC)CC)ccc1N1CCCCC1	none
COc1cc2cc(C(=O)N3CCN(c4ccccc4OC)CC3)[nH]c2cc1OC	none
Cc1ccc(CNC(=O)c2cc3c(s2)CN(Cc2ccccc2)C3)cc1	EBI2 block 66 | EBI2 antag conf inactive | EBI2 agonist inactive | bGal cs inactive
COc1cc(C(=O)N2CCN(c3ccccn3)CC2)cc(OC)c1OC	none
O=C(COc1ccc([N+](=O)[O-])cc1)N1CCN(c2nnc(-c3ccccc3)c3ccccc23)CC1	EBI2 block 68 | EBI2 antag conf inactive | EBI2 agonist inactive | bGal cs inactive
Cc1ccc2[nH]c(C(=O)N3CCN(C(c4ccccc4)c4ccccc4)CC3)cc2c1	EBI2 block 89.2 | EBI2 antag conf 86.3 | EBI2 agonist inactive | bGal cs inactive
O=C(C(=O)N1CCN(c2ccccc2)CC1)c1ccccc1	none (no result: CXCR6 inh, CCR6 antag, APJ ag, APJ antagonist)
CC1=NN(C(C#N)c2ccccc2O)C(C)(C)C1 (stereo not given)	none
Cc1sc2ncnc(N3CCC(C(=O)NNC(=O)COc4ccc(Cl)cc4)CC3)c2c1C	EBI2 block 51 (no result: APJ ag, APJ antagonist) | EBI2 antag conf inactive | EBI2 agonist inactive | bGal cs inactive
Cc1cccc(Oc2ncnc(N)c2[N+](=O)[O-])c1C	none
COc1ccc2nc3n(c(=O)c2c1)-c1cc2ccccc2cc1C(=O)NC3Cc1ccccc1 (stereo not given)	EBI2 block 41.0 (no result: CCR6 antag, APJ ag, APJ antagonist) | EBI2 antag conf inactive | EBI2 agonist inactive | bGal cs inactive
N#Cc1c(N)nc(SCc2ccncc2)c(C#N)c1-c1cccs1	none
